High-throughput results deposited in PubChem BioAssay by Broad Institute.
Env fusion inh = inhibitors of HIV Env-mediated cell fusion. HeLa-JRFL Env/CEM21 cell fusion, luciferase. inhibition, % at 12.3 µM. actives 1.1% (n = 360,000). AID 651610;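 active = mean replicate inhibition score of at least 50 and every replicate individually at or above 50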
CDK5 inh = blocks human CDK5/p35 kinase activity; Q00535+Q15078; Recombinant CDK5/p35, ADP-Glo luminescence, 60 min; inhibition, % at 10 µM; actives 0.01% (n = 330,000); AID 488839;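 active = highest replicate inhibition of at least 50% and at least 75% of replicates reaching 50%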
GSK3A inh = inhibitors of human GSK-3 alpha kinase. ADP-Glo luminescence, 60 min. P49840. actives 0.1% (n = 320,000). inhibition, % at 10 µM;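 active = more than half of replicates show inhibition above 20%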;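 note: GST-tagged GSK-3 alpha with peptide substrate and 25 µM ATP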
STK33 inh = blocks human STK33 kinase activity. purified STK33, MBP phosphorylation, ADP-Glo luminescence. actives 0.073% (n = 320,000). inhibition, % at 10 µM;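 active = inhibition at or above 25%, using the most active replicate where run in duplicate; inactive = inhibition below 25%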
Target sequence (Q9BYT3 whole entry, looked up): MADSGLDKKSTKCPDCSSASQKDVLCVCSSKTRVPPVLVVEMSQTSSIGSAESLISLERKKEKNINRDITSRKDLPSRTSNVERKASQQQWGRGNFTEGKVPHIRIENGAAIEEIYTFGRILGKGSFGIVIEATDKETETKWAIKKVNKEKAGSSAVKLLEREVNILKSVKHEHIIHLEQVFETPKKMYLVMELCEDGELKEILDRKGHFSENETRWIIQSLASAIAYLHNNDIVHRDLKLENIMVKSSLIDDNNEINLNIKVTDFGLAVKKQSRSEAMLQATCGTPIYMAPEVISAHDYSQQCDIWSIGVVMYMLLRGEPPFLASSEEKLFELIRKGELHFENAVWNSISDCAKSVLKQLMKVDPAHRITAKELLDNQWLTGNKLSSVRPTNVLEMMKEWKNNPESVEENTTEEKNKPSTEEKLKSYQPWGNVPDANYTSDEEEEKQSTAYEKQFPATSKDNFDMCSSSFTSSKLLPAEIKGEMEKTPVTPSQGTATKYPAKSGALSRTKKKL
GSK3beta inhib = inhibitors of human GSK3beta kinase | AID 2097 | activity score (negative = inhibition), % at 10 µM | actives 0.038% (n = 300,000) | GST-GSK3beta kinase, ADP-Glo luminescence, 60 min; stronger effect = lower value;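 active = more than half of replicate wells score below -50%, meaning over 50% inhibition versus plate controls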
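Assay system: GST-tagged human GSK3beta kinase, cell-free; Input: 1.6 ng GSK3beta; Medium: Tris/MgCl2 kinase buffer; Timing: 60 min enzyme reaction, room temperature; Signal: ADP-Glo luminescence quantifying ADP generated by kinase; Evaluation: score relative to plate controls; Benchmarks: DMSO neutral wells and GW8510 at 20 µM as positive.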
GSIS activator = primary screen for activators of insulin secretion dependent on glucose, INS-1E cells, GLuc reporter luminescence | INS-1E GLuc reporter insulin secretion, 2-3 h | AID 743287 | activation, % at 16.6 µM | actives 0.61% (n = 370,000);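 active = lowest replicate activation of at least 40%, so every replicate reaches that level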
Each line names hits and unclear results; the compound was inactive in the other large screens; ! = not confirmed by another sample; [ ] = dose if it differs, or a comment. The list is not random: actives were taken first. Their share in the collection is about 1.4%.

CC(C)C[C@@]12C(=O)N(c3cccc(F)c3)C(=O)N1[C@H](c1ccc(Br)cc1)[C@@H]1C(=O)N(C(C)(C)C)C(=O)[C@@H]12	Env fusion inh 68.9 (no result: GSK3A inh)
Cc1ccc(S(=O)(=O)Nc2ccc3c(c2)CC(=O)N([C@@H](C)CO)C[C@@H](C)[C@H](CN(C)C(=O)NC(C)C)O3)cc1	none (no result: Env fusion inh, CDK5 inh, GSK3A inh, STK33 inh, GSK3beta inhib)
COC(=O)CN(C(=S)Nc1ccc(F)cc1)C1CC(=O)N(c2ccc(OC)cc2)C1=O (configuration not stated)	Env fusion inh 71.2 (no result: GSIS activator)
COc1ccc(CCNc2oc(-c3cccc4ccccc34)nc2P(=O)(OC)OC)cc1OC	Env fusion inh 68.6
CS(=O)(=O)N(CC(=O)Nc1ccc(CC#N)cc1)c1ccc(C23CC4CC(CC(C4)C2)C3)cc1	none (no result: Env fusion inh)
CC1CCC(C(C)C)C(OC(=O)COC(=O)c2cccn2C)C1 (configuration not stated)	none (no result: Env fusion inh, GSIS activator)
C[C@H](CO)N1C[C@H](C)[C@H](CN(C)CC2CC2)Oc2c(NS(=O)(=O)c3ccccc3)cccc2C1=O	none (no result: Env fusion inh, CDK5 inh, GSK3A inh, STK33 inh, GSK3beta inhib)
O=C(C[C@H]1CC[C@H](NC(=O)Cc2cccnc2)[C@@H](CO)O1)NCc1ccc2c(c1)OCO2	none (no result: CDK5 inh, GSK3A inh, STK33 inh, GSK3beta inhib)
C[C@H]1CN([C@@H](C)CO)C(=O)Cc2cc(NC(=O)Nc3cccc4ccccc34)ccc2O[C@H]1CN(C)S(=O)(=O)c1ccccc1	Env fusion inh 71.4[16.7 µM] (no result: CDK5 inh, GSK3A inh, STK33 inh, GSK3beta inhib)
COc1cccc(-c2ccc3c(c2)N(Cc2cccc(F)c2)C(=O)C(C)S3)c1 (configuration not stated)	Env fusion inh inconclusive, GSIS activator 42 (no result: CDK5 inh, GSK3A inh, STK33 inh, GSK3beta inhib)
c1nc(NCc2ccc3c(c2)OCO3)c2cc(-c3ccc4c(c3)OCCO4)ccc2n1	none (no result: GSK3beta inhib)
C[C@H]1CN([C@@H](C)CO)C(=O)c2cccc(NS(=O)(=O)c3ccc(Cl)cc3)c2O[C@H]1CN(C)Cc1ccncc1	none (no result: Env fusion inh, CDK5 inh, GSK3A inh, STK33 inh, GSK3beta inhib)
CCCCS(=O)(=O)N1CCN(C(=O)C(=O)c2cccc(C(F)(F)F)c2)CC1	Env fusion inh 90.6 (no result: CDK5 inh, GSK3A inh, STK33 inh, GSK3beta inhib)
NC(=S)n1[nH]c(-c2ccc([N+](=O)[O-])cc2)c(N=Nc2cccc([N+](=O)[O-])c2)c1=O	Env fusion inh 63.3 (no result: GSK3A inh, STK33 inh)
Cc1onc(-c2c(F)cccc2Cl)c1C(=O)Nc1sc2c(c1C(N)=O)CCC2	Env fusion inh 61.5
CCCCOc1ccc(SCCCN2CCOCC2)cc1	GSIS activator 57.8 (no result: GSK3A inh, STK33 inh, GSK3beta inhib)
COC(=O)[C@H](CC(C)C)NS(=O)(=O)N[C@@H](CC(C)C)C(=O)OC	none (no result: GSK3beta inhib)
N/C(=N\OC(=O)COc1ccc(Cl)cc1Cl)c1cccnc1	GSIS activator 59.9 (no result: Env fusion inh)
Cc1ccc(S(=O)(=O)N[C@@H]2C=C[C@@H](CC(=O)O)O[C@@H]2CO)cc1	none (no result: CDK5 inh, GSK3A inh, STK33 inh, GSK3beta inhib)
Cc1ccccc1-n1c(=O)c2ccccc2n2cnnc12	Env fusion inh 83.2 (no result: GSIS activator)
O=[N+]([O-])/C(=C\Nc1ccc(F)cc1F)S(=O)(=O)c1ccccc1	none
CCCCCCCCCCCCCCCC(O)C[N+](C)(C)CCO (configuration not stated)	GSIS activator 363 (no result: GSK3A inh, STK33 inh, GSK3beta inhib)
COc1ccc([C@@H]2[C@@H]3C(=O)N(C(C)(C)C)C(=O)[C@@H]3[C@]3(Cc4ccc(Cl)cc4)C(=O)N(c4ccc(C)cc4)C(=O)N23)cc1	none (no result: GSK3A inh)
CCC(O)(CC)C(=O)NN(C(=O)CCl)c1ccccc1	Env fusion inh 61.4
CCOC(=O)[C@@H](C)N(C(=O)OC(C)(C)C)S(=O)(=O)N(Cc1ccccc1)[C@H](C(=O)OC)C(C)C	Env fusion inh 85 (no result: GSK3A inh, STK33 inh, GSK3beta inhib, GSIS activator)
O=C(CCCNS(=O)(=O)c1cccs1)N1CCN(c2cccc(Cl)c2)CC1	Env fusion inh 70.8
CCCCCCCCN1C(=O)[C@@H](CC(=O)N2CCOCC2)C[C@@]2(C(=O)OC)C1=C[C@H](C1CCCC1)O[C@@H]2C	none (no result: CDK5 inh, GSK3A inh, STK33 inh, GSK3beta inhib, GSIS activator)
Cc1ccc2c(c1)N(Cc1cccc(F)c1)C(=O)C(C)O2 (configuration not stated)	none
COc1ccc(NC(=O)N(C)C[C@H]2Oc3ccc(NS(=O)(=O)c4ccc(OC)cc4)cc3CC(=O)N([C@@H](C)CO)C[C@@H]2C)cc1	none (no result: CDK5 inh, GSK3A inh, STK33 inh, GSK3beta inhib)
C[C@@H]1CN([C@@H](C)CO)C(=O)c2cc(C#CCc3ccccc3)cnc2O[C@@H]1CN(C)C(=O)C1CCC1	none (no result: CDK5 inh, GSK3A inh, STK33 inh, GSK3beta inhib)
COc1ccc(NC(=O)N(C)C[C@@H]2Oc3ccc(NC(=O)Cc4ccccc4)cc3C(=O)N([C@H](C)CO)C[C@H]2C)cc1	none (no result: CDK5 inh, GSK3A inh, STK33 inh, GSK3beta inhib)
COc1ccc2nc3ccccc3nc2c1NC(=O)c1ccc(Br)cc1	none
COc1cccc2c1C(=O)c1c(O)c3c(c(O)c1C2=O)C[C@@](O)(C(=O)CO)C[C@@H]3OC1CC(N)C(O)C(C)O1 (some centres not stated)	none (no result: GSK3A inh, STK33 inh, GSK3beta inhib, GSIS activator)
